Measurements published in ChEMBL document CHEMBL3286116, “Synthesis, biological evaluation and structure-activity correlation study of a series of imidazol-based compounds as Candida albicans inhibitors” (Eur J Med Chem, 2014).
In brackets after ≈: the same amount, converted by molar mass.

Experiments:
[1] = tested on: Candida albicans; assay: Antifungal activity against Candida albicans ATCC 90028 after 48 hrs by CLSI broth microdilution method; assay type: functional; conditions: ATCC 90028, 48 h
Method in brief: (§1)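 Yeast CLSI broth microdilution (M27-A3). Compounds dissolved in DMSO at 100× the top test concentration, then diluted as serial two-fold dilutions in RPMI 1640 to final 0.125–64. Inoculum was 1.0–1.5 × 10^3 cells mL−1, incubated at 35 °C and read for growth at 48 h. MIC is the lowest concentration giving ≥50% growth inhibition versus growth control. Reported as the median of five replicates and as the geometric mean.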

[2] = tested on: Candida albicans; assay: Antifungal activity against Candida albicans ATCC 20891 after 48 hrs by CLSI broth microdilution method; assay type: functional; conditions: ATCC 20891, 48 h; method in brief: as §1
[3] = tested on: Candida albicans; assay: Antifungal activity against Candida albicans PMC 1011 after 48 hrs by CLSI broth microdilution method; assay type: functional; conditions: PMC 1011, 48 h; method in brief: as §1
[4] = tested on: Pichia kudriavzevii; assay: Antifungal activity against Candida krusei DSM 6128 after 48 hrs by CLSI broth microdilution method; assay type: functional; conditions: DSM 6128, 48 h; method in brief: as §1
[5] = tested on: Pichia kudriavzevii; assay: Antifungal activity against Candida krusei PMC 0613 after 48 hrs by CLSI broth microdilution method; assay type: functional; conditions: PMC 0613, 48 h; method in brief: as §1
[6] = tested on: Candida tropicalis; assay: Antifungal activity against Candida tropicalis PMC 0910 after 48 hrs by CLSI broth microdilution method; assay type: functional; conditions: PMC 0910, 48 h; method in brief: as §1
[7] = tested on: Candida tropicalis; assay: Antifungal activity against Candida tropicalis DSM 11953 after 48 hrs by CLSI broth microdilution method; assay type: functional; conditions: DSM 11953, 48 h; method in brief: as §1
[8] = tested on: Candida parapsilosis; assay: Antifungal activity against Candida parapsilosis DSM 11224 after 48 hrs by CLSI broth microdilution method; assay type: functional; conditions: Lodderomyces parapsilosis, DSM 11224, 48 h; method in brief: as §1
[9] = tested on: Candida parapsilosis; assay: Antifungal activity against Candida parapsilosis ATCC 22019 after 48 hrs by CLSI broth microdilution method; assay type: functional; conditions: Lodderomyces parapsilosis, ATCC 22019, 48 h; method in brief: as §1
[10] = tested on: Nakaseomyces glabratus; assay: Antifungal activity against Candida glabrata PMC 0805 after 48 hrs by CLSI broth microdilution method; assay type: functional; conditions: PMC 0805, 48 h; method in brief: as §1
[11] = tested on: Nakaseomyces glabratus; assay: Antifungal activity against Candida glabrata PMC 0807 after 48 hrs by CLSI broth microdilution method; assay type: functional; conditions: PMC 0807, 48 h; method in brief: as §1
[12] = tested on: Cryptococcus neoformans; assay: Antifungal activity against Cryptococcus neoformans PMC 2123 after 72 hrs by CLSI broth microdilution method; assay type: functional; conditions: PMC 2123, 72 h
Method in brief: (§2)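 Cryptococcus neoformans tested by CLSI broth microdilution in RPMI 1640, with serial two-fold dilutions from DMSO stocks at 100× the top concentration, final 0.125–64. Inoculum was 1.0–1.5 × 10^3 cells mL−1 at 35 °C, with growth read at 72 h. MIC is the lowest concentration with ≥50% growth inhibition versus control. Median of five replicates, plus geometric mean.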

[13] = tested on: Cryptococcus neoformans; assay: Antifungal activity against Cryptococcus neoformans PMC 2136 after 72 hrs by CLSI broth microdilution method; assay type: functional; conditions: PMC 2136, 72 h; method in brief: as §2
[14] = tested on: Cryptococcus neoformans; assay: Antifungal activity against Cryptococcus neoformans PMC 2115 after 72 hrs by CLSI broth microdilution method; assay type: functional; conditions: PMC 2115, 72 h; method in brief: as §2
[15] = tested on: Cryptococcus neoformans; assay: Antifungal activity against Cryptococcus neoformans PMC 2103 after 72 hrs by CLSI broth microdilution method; assay type: functional; conditions: PMC 2103, 72 h; method in brief: as §2
[16] = tested on: Cryptococcus neoformans; assay: Antifungal activity against Cryptococcus neoformans PMC 2107 after 72 hrs by CLSI broth microdilution method; assay type: functional; conditions: PMC 2107, 72 h; method in brief: as §2
[17] = tested on: Cryptococcus neoformans; assay: Antifungal activity against Cryptococcus neoformans PMC 2102 after 72 hrs by CLSI broth microdilution method; assay type: functional; conditions: PMC 2102, 72 h; method in brief: as §2
[18] = tested on: Cryptococcus neoformans; assay: Antifungal activity against Cryptococcus neoformans DSM 11959 after 72 hrs by CLSI broth microdilution method; assay type: functional; conditions: DSM 11959, 72 h; method in brief: as §2
[19] = tested on: Cryptococcus neoformans; assay: Antifungal activity against Cryptococcus neoformans PMC 2111 after 72 hrs by CLSI broth microdilution method; assay type: functional; conditions: PMC 2111, 72 h; method in brief: as §2
[20] = tested on: Trichophyton mentagrophytes; assay: Antifungal activity against Trichophyton mentagrophytes DSM 4870 after 72 hrs by CLSI broth microdilution method; assay type: functional; conditions: DSM 4870, 72 h
Method in brief: (§3)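 Dermatophytes tested by CLSI broth microdilution for filamentous fungi (M38-A2). Serial two-fold dilutions of DMSO-dissolved compound in RPMI 1640, final 0.125–64. Inoculum was 0.4–5 × 10^4 CFU mL−1, incubated at 35 °C and read at 72 h. MIC80 is the lowest concentration giving ≥80% growth inhibition versus growth control. Median of five replicates, plus geometric mean.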

[21] = tested on: Trichophyton mentagrophytes; assay: Antifungal activity against Trichophyton mentagrophytes PMC 6515 after 72 hrs by CLSI broth microdilution method; assay type: functional; conditions: PMC 6515, 72 h; method in brief: as §3
[22] = tested on: Trichophyton mentagrophytes; assay: Antifungal activity against Trichophyton mentagrophytes PMC 6531 after 72 hrs by CLSI broth microdilution method; assay type: functional; conditions: PMC 6531, 72 h; method in brief: as §3
[23] = tested on: Trichophyton mentagrophytes; assay: Antifungal activity against Trichophyton mentagrophytes PMC 6509 after 72 hrs by CLSI broth microdilution method; assay type: functional; conditions: PMC 6509, 72 h; method in brief: as §3
[24] = tested on: Trichophyton mentagrophytes; assay: Antifungal activity against Trichophyton mentagrophytes PMC 6503 after 72 hrs by CLSI broth microdilution method; assay type: functional; conditions: PMC 6503, 72 h; method in brief: as §3
[25] = tested on: Trichophyton mentagrophytes; assay: Antifungal activity against Trichophyton mentagrophytes PMC 6552 after 72 hrs by CLSI broth microdilution method; assay type: functional; conditions: PMC 6552, 72 h; method in brief: as §3
[26] = tested on: Nannizzia gypsea; assay: Antifungal activity against Microsporum gypseum PMC 7303 after 72 hrs by CLSI broth microdilution method; assay type: functional; conditions: PMC 7303, 72 h; method in brief: as §3
[27] = tested on: Nannizzia gypsea; assay: Antifungal activity against Microsporum gypseum PMC 7331 after 72 hrs by CLSI broth microdilution method; assay type: functional; conditions: PMC 7331, 72 h; method in brief: as §3
[28] = tested on: Nannizzia gypsea; assay: Antifungal activity against Microsporum gypseum DSM 3824 after 72 hrs by CLSI broth microdilution method; assay type: functional; conditions: DSM 3824, 72 h; method in brief: as §3
[29] = tested on: Candida albicans; assay: Antifungal activity against Candida albicans PMC 1040R after 48 hrs by CLSI broth microdilution method; assay type: functional; method in brief: as §1
[30] = tested on: Candida albicans; assay: Antifungal activity against Candida albicans PMC 1041R after 48 hrs by CLSI broth microdilution method; assay type: functional; method in brief: as §1
[31] = tested on: Nakaseomyces glabratus; assay: Antifungal activity against Candida glabrata PMC 0850R after 48 hrs by CLSI broth microdilution method; assay type: functional; method in brief: as §1
[32] = tested on: Nakaseomyces glabratus; assay: Antifungal activity against Candida glabrata PMC 0851R after 48 hrs by CLSI broth microdilution method; assay type: functional; method in brief: as §1
[33] = tested on: Nakaseomyces glabratus; assay: Antifungal activity against Candida glabrata PMC 0852R after 48 hrs by CLSI broth microdilution method; assay type: functional; method in brief: as §1
[34] = tested on: Nakaseomyces glabratus; assay: Antifungal activity against Candida glabrata PMC 0853R after 48 hrs by CLSI broth microdilution method; assay type: functional; method in brief: as §1
[35] = tested on: Candida albicans; assay: Antifungal activity against Candida albicans PMC 1042R after 48 hrs by CLSI broth microdilution method; assay type: functional; method in brief: as §1
[36] = Cytotoxicity against human A549 cells after 48 hrs by MTT assay; assay type: cell-based
Method in brief: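 A549 cells (ATCC CCL-185) seeded at 2 × 10^4/well in phenol-red-free RPMI 1640 with 10% FBS, L-glutamine, penicillin and streptomycin, at 37 °C and 5% CO2. Exposed 48 h to DMSO-dissolved compounds (final 16–256; at least five concentrations, triplicate). MTT added for 3–4 h, crystals solubilized, OD read at 570 nm. CC50 taken versus the DMSO control. Mean ± SD of two independent experiments.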

[37] = tested on: Candida albicans; assay: Antifungal activity against Candida albicans ATCC 24433 after 48 hrs by CLSI broth microdilution method; assay type: functional; conditions: ATCC 24433, 48 h; method in brief: as §1
[38] = tested on: Candida albicans; assay: Antifungal activity against Candida albicans ATCC 3153 after 48 hrs by CLSI broth microdilution method; assay type: functional; conditions: ATCC 3153, 48 h; method in brief: as §1
[39] = tested on: Candida albicans; assay: Antifungal activity against Candida albicans ATCC 10231 after 48 hrs by CLSI broth microdilution method; assay type: functional; conditions: ATCC 10231, 48 h; method in brief: as §1
[40] = tested on: Candida albicans; assay: Antifungal activity against Candida albicans ATCC 76615 after 48 hrs by CLSI broth microdilution method; assay type: functional; conditions: ATCC 76615, 48 h; method in brief: as §1
[41] = tested on: Candida albicans; assay: Antifungal activity against Candida albicans ATCC 10261 after 48 hrs by CLSI broth microdilution method; assay type: functional; conditions: ATCC 10261, 48 h; method in brief: as §1

O=C(Nc1ccc(N2CCN(c3ccc(Cl)cc3)CC2)cc1)OC(Cn1ccnc1)c1ccc(F)cc1 (stereo unspecified)
MIC50 [1]: 0.25 µg/mL (≈ 0.481 µM)
MIC50 [2]: 0.125 µg/mL (≈ 0.24 µM)
MIC50 [3]: 0.25 µg/mL (≈ 0.481 µM)
MIC50 [4]: 1 µg/mL (≈ 1.92 µM)
MIC50 [5]: 0.125 µg/mL (≈ 0.24 µM)
MIC50 [6]: 2 µg/mL (≈ 3.85 µM)
MIC50 [7]: 0.5 µg/mL (≈ 0.962 µM)
MIC50 [8]: 0.125 µg/mL (≈ 0.24 µM)
MIC50 [9]: 0.25 µg/mL (≈ 0.481 µM)
MIC50 [10]: 0.125 µg/mL (≈ 0.24 µM)
MIC50 [11]: 1 µg/mL (≈ 1.92 µM)
MIC50 [12]: 0.5 µg/mL (≈ 0.962 µM)
MIC50 [13]: 0.125 µg/mL (≈ 0.24 µM)
MIC50 [14]: 0.25 µg/mL (≈ 0.481 µM)
MIC50 [15]: 0.25 µg/mL (≈ 0.481 µM)
MIC50 [16]: 0.25 µg/mL (≈ 0.481 µM)
MIC50 [17]: 0.25 µg/mL (≈ 0.481 µM)
MIC50 [18]: 0.25 µg/mL (≈ 0.481 µM)
MIC50 [19]: 0.5 µg/mL (≈ 0.962 µM)
MIC80 [20]: 8 µg/mL (≈ 15.4 µM)
MIC80 [21]: 8 µg/mL (≈ 15.4 µM)
MIC80 [22]: 8 µg/mL (≈ 15.4 µM)
MIC80 [23]: 8 µg/mL (≈ 15.4 µM)
MIC80 [24]: 8 µg/mL (≈ 15.4 µM)
MIC80 [25]: 8 µg/mL (≈ 15.4 µM)
MIC80 [26]: 4 µg/mL (≈ 7.69 µM)
MIC80 [27]: 8 µg/mL (≈ 15.4 µM)
MIC80 [28]: 4 µg/mL (≈ 7.69 µM)
MIC50 [29]: 64 µg/mL (≈ 123 µM)
MIC50 [30]: 1 µg/mL (≈ 1.92 µM)
MIC50 [31]: 1 µg/mL (≈ 1.92 µM)
MIC50 [32]: 64 µg/mL (≈ 123 µM)
MIC50 [33]: 4 µg/mL (≈ 7.69 µM)
MIC50 [34]: 4 µg/mL (≈ 7.69 µM)
MIC50 [35]: 2 µg/mL (≈ 3.85 µM)
CC50 at 48 h [36]: 172 µg/mL (≈ 330 µM)
MIC50 [37]: 4 µg/mL (≈ 7.69 µM)
MIC50 [38]: 8 µg/mL (≈ 15.4 µM)
MIC50 [39]: 4 µg/mL (≈ 7.69 µM)
MIC50 [40]: 8 µg/mL (≈ 15.4 µM)
MIC50 [41]: 1 µg/mL (≈ 1.92 µM)
